In ChEMBL document CHEMBL4312029, “Structure-activity relationship studies and in vitro and in vivo anticancer activity of novel 3-aroyl-1,4-diarylpyrroles against solid tumors and hematological malignancies” (Eur J Med Chem, 2020):
pIC50: −log10 of the molar value.

What was measured:
MCF7 = assay: Cytotoxicity against human MCF7 cells assessed as reduction in cell growth incubated for 96 hrs by MTT assay; type: functional, cell-based; conditions: MCF7, 96 h
Outline: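 Growth inhibition of human breast carcinoma cells, reported as IC50; run in duplicate or triplicate.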

Tubulin = assay: Inhibition of tubulin polymerization (unknown origin) incubated for 15 mins followed by GTP addition and measured for 20 mins by spectrophotometry; type: protein-complex assay, Homo sapiens
Outline: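 Tubulin assembly assay with tubulin at 10 µM. IC50 for inhibition of polymerization; run in duplicate or triplicate.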

Tubulin (Homo sapiens) = Tubulin (Homo sapiens) (UniProt P68371+Q9H4B7+P0DPH7+P68366+Q13509+Q71U36+P04350+Q3ZCM7+P07437+P68363+Q9BQE3+Q6PEY2+Q13885+Q9BVA1+Q9BUF5); assay: Inhibition of [3H]colchicine binding to tubulin (unknown origin) at 5 uM incubated for 10 mins by DEAE-cellulose filter method relative to control; type: protein-complex assay
[1] = Cytotoxicity against IM resistant human LAMA84-r cells assessed as reduction in cell viability incubated for 48 hrs by MTT assay; type: functional, cell-based
SW480 = assay: Cytotoxicity against human SW480 cells assessed as reduction in cell viability incubated for 48 hrs by MTT assay; type: functional, cell-based
KBM5 [2] = assay: Cytotoxicity against human KBM5 cells expressing IM-resistant Bcr/Abl T315I mutant assessed as reduction in cell viability incubated for 48 hrs by MTT assay; type: functional, cell-based; conditions: KBM5, 48 h
U-87 MG = assay: Cytotoxicity against human U87MG cells assessed as reduction in cell viability incubated for 48 hrs by MTS assay; type: functional, cell-based, U-87MG ATCC
Outline: (§1)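 Increasing concentrations applied to glioblastoma and neuroblastoma lines to give dose-response viability curves; cytotoxic IC50 from triplicate experiments. Incubation 48 h, except U343MG at 72 h.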

KU812 cell line = assay: Cytotoxicity against human KU812 cells expressing IM- sensitive wild type Bcr/Abl assessed as reduction in cell viability incubated for 48 hrs by MTT assay; type: functional, cell-based; conditions: KU812, 48 h
PBMC = assay: Cytotoxicity against human PBMC assessed as cell viability by MTT assay; type: cell-based
[3] = Cytotoxicity against human SK-N-BE cells assessed as reduction in cell viability incubated for 48 hrs by MTT assay; type: functional, cell-based; outline: as §1
[4] = (§2) Cytotoxicity against human U343MG cells assessed as reduction in cell viability incubated for 72 hrs by MTS assay; type: functional, cell-based; conditions: U-343MG; outline: as §1
Homo sapiens = species: Homo sapiens; assay: as §2; type: functional, cell-based; outline: as §1
SW-620 = assay: Cytotoxicity against human SW620 cells assessed as reduction in cell viability incubated for 48 hrs by MTT assay; type: functional, cell-based
HT-29 = assay: Cytotoxicity against human HT-29 cells assessed as reduction in cell viability incubated for 48 hrs by MTT assay; type: functional, cell-based
[5] = Cytotoxicity against human SK-N-BE(2)C cells assessed as reduction in cell viability incubated for 48 hrs by MTT assay; type: functional, cell-based; outline: as §1
T98G = assay: Cytotoxicity against human T98G cells assessed as reduction in cell viability incubated for 48 hrs by MTS assay; type: functional, cell-based; outline: as §1
[6] = Cytotoxicity against human LAMA84-s cells expressing IM-sensitive wild type Bcr/Abl assessed as reduction in cell viability incubated for 48 hrs by MTT assay; type: functional, cell-based
T-24 = assay: Cytotoxicity against human T24 cells assessed as reduction in cell viability incubated for 48 hrs by MTT assay; type: functional, cell-based; conditions: T-24, 48 h
KBM5 [7] = assay: Cytotoxicity against human KBM5 cells expressing IM- sensitive wild type Bcr/Abl assessed as reduction in cell viability incubated for 48 hrs by MTT assay; type: functional, cell-based; conditions: KBM5, 48 h
HCT-116 = assay: Cytotoxicity against human HCT116 cells assessed as reduction in cell viability incubated for 48 hrs by MTT assay; type: functional, cell-based

COc1cc(C(=O)c2cn(-c3cccc(Br)c3)cc2-c2ccccc2)cc(OC)c1OC
pIC50 (MCF7): 7.11 | pIC50 (Tubulin): 5.72 | inhibition (Tubulin (Homo sapiens)): 23%

COc1cc(C(=O)c2cn(-c3ccccc3)cc2-c2ccccc2C)cc(OC)c1OC
pIC50 (MCF7): 6.72 | pIC50 (Tubulin): 6.10 | inhibition (Tubulin (Homo sapiens)): 18%

COc1cc(C(=O)c2cn(-c3cccc(F)c3)cc2-c2ccccc2[N+](=O)[O-])cc(OC)c1OC
pIC50 (MCF7): 6.72 | pIC50 (Tubulin): 5.96 | inhibition (Tubulin (Homo sapiens)): 41%

COc1cc(C(=O)c2cn(-c3cccc(N)c3)cc2-c2ccccc2F)cc(OC)c1OC
pIC50 [1]: 7.85 | inhibition (SW480): Dose-dependent effect | pIC50 (SW480; SW480, 48 h): 6.79 | pIC50 (KBM5 [2]): 7.66 | pIC50 (MCF7): 7.77 | Emax (U-87 MG): 22% | pIC50 (U-87 MG): 7.21 | inhibition (U-87 MG; U-87MG ATCC): Dose-dependent effect | pIC50 (KU812 cell line): 7.85 | Activity (PBMC): Non-Toxic | pIC50 [3]: 6.61 | Emax [4]: 31% | pIC50 [4]: 7.16 | inhibition (Homo sapiens): Dose-dependent effect | inhibition (SW-620): Dose-dependent effect | pIC50 (SW-620; SW-620, 48 h): 6.91 | inhibition (HT-29): Dose-dependent effect | pIC50 (HT-29; HT-29, 48 h): 7.25 | pIC50 [5]: 6.97 | pIC50 (Tubulin): 6.30 | Emax (T98G): 38.4% | pIC50 (T98G): 7.26 to 7.27 | inhibition (T98G): Dose-dependent effect | pIC50 [6]: 7.82 | pIC50 (T-24): 7.47 | pIC50 (KBM5 [7]): 7.74 | inhibition (Tubulin (Homo sapiens)): 90% | inhibition (HCT-116): Dose-dependent effect | pIC50 (HCT-116; HCT-116, 48 h): 7.38
